The values that follow come from ChEMBL document CHEMBL1138040, “Activation of murine RNase L by isopolar 2'-phosphonate analogues of 2',5' oligoadenylates” (J Med Chem, 2006).

Structures are written as SMILES.

The target of series [1] is T1, 2-5A-dependent ribonuclease (Mus musculus) (UniProt Q05921).
T1 sequence (whole entry): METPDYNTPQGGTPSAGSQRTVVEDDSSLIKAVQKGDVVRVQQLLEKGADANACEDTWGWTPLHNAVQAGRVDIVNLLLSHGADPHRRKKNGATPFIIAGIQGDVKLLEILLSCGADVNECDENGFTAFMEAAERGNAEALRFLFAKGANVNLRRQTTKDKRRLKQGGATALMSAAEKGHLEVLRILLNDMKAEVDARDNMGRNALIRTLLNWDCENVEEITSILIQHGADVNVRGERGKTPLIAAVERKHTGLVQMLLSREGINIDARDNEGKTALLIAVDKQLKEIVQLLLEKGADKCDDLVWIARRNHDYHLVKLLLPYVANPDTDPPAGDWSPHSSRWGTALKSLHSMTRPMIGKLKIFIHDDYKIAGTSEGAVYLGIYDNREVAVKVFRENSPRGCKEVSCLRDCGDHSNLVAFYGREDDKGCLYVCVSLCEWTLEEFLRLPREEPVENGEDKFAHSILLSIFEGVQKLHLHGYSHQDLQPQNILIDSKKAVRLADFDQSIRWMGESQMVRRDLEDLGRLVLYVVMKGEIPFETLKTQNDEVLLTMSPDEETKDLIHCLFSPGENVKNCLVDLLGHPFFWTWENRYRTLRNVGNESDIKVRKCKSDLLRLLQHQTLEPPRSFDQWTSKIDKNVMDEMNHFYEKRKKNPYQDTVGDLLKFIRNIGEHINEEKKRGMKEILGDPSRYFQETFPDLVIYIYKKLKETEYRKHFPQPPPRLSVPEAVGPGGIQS
Nature of the series: Displacement of pA4[32P]pCp from mouse spleen RNase L at 1 uM. Type of series: tissue-based. In short, it runs like this: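 Competitive radiobinding using 20 µL male BALB/c mouse spleen 126 000g supernatant; oligoadenylate at 1 µM final with about 0.4 nM pA4-[32P]pCp in 25 µL. Held 60 min at 4 °C, filtered through nitrocellulose, washed with Tris pH 7.6/KCl/MgCl2/glycerol, bound radioactivity counted by scintillation. Triplicates; percent binding relative to natural pA4.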

Series [2] addresses T2, 2-5A-dependent ribonuclease (Mus musculus, UniProt Q05921).
T2 sequence (Q05921 whole entry): T1 sequence (whole entry)
The series is described as follows: Binding to mouse RNase L assessed as displacement of pA4-[32P]pCp.

Series [3] is filed under the species Mus musculus. The series is described as follows: Stability in mouse spleen assessed as ability to resist degradation by nuclease. Type of series: ADME. In short, it runs like this: (§1)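 Oligoadenylate (2.5 nmol) mixed with 9 µL soluble mouse spleen 126 000g supernatant, kept at 4 °C. Sampled periodically: diluted with aqueous 0.1% TFA, spun 14 000g 10 min, run on C18 RP-HPLC (acetonitrile gradient in 0.1% TFA, 260 nm). Intact and degradation peaks integrated to follow degradation over time.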

The nature of series [4]: Half life in mouse spleen at 4 degreeC. Type of series: ADME. In short, it runs like this:
as §1

As to `Nc1ncnc2c1ncn2[C@@H]1O[C@H](COP(=O)(O)O[C@@H]2[C@H](O)[C@@H](COP(=O)(O)O[C@H]3[C@H](O)[C@@H](COP(=O)(O)O[C@H]4[C@H](O)[C@@H](COP(=O)(O)O)O[C@H]4n4cnc5c(N)ncnc54)O[C@H]3n3cnc4c(N)ncnc43)O[C@H]2n2cnc3c(N)ncnc32)[C@@H](O)[C@H]1OP(=O)(O)O`, the Activity in series [1] worked out at 24%.

In the case of `Nc1ncnc2c1ncn2[C@@H]1O[C@H](COP(=O)(O)O[C@@H]2[C@H](O)[C@@H](COP(=O)(O)O[C@H]3[C@H](O)[C@@H](COP(=O)(O)O)O[C@H]3n3cnc4c(N)ncnc43)O[C@H]2n2cnc3c(N)ncnc32)[C@@H](O)[C@H]1OP(=O)(O)O`, the Activity in series [1] is 49%. The same measure, in the same setting: in the case of `Nc1ncnc2c1ncn2[C@@H]1O[C@H](COP(=O)(O)O[C@@H]2[C@H](O)[C@@H](COP(=O)(O)O)O[C@H]2n2cnc3c(N)ncnc32)[C@H](O)[C@H]1OP(=O)(O)OC[C@H]1O[C@@H](n2cnc3c(N)ncnc32)[C@H](OP(=O)(O)OC[C@H]2O[C@@H](n3cnc4c(N)ncnc43)[C@H](OP(=O)(O)O)[C@@H]2O)[C@@H]1O` it was 67%.

Molecule `Nc1ncnc2c1ncn2[C@@H]1O[C@H](COP(=O)(O)O)[C@H](O)[C@H]1OP(=O)(O)OC[C@H]1O[C@@H](n2cnc3c(N)ncnc32)[C@H](OP(=O)(O)OC[C@H]2O[C@@H](n3cnc4c(N)ncnc43)[C@H](OP(=O)(O)OC[C@H]3O[C@@H](n4cnc5c(N)ncnc54)[C@H](OP(=O)(O)O)[C@@H]3O)[C@@H]2O)[C@H]1O` displayed an Activity in series [1] of 51%. In series [1], `Nc1ncnc2c1ncn2[C@@H]1O[C@H](COP(=O)(O)O[C@@H]2[C@@H](O)[C@@H](COP(=O)(O)O[C@@H]3[C@H](O)[C@@H](COP(=O)(O)O)O[C@H]3n3cnc4c(N)ncnc43)O[C@H]2n2cnc3c(N)ncnc32)[C@H](O)[C@H]1OP(=O)(O)OC[C@H]1O[C@@H](n2cnc3c(N)ncnc32)[C@H](OP(=O)(O)O)[C@@H]1O` gave an Activity of 88%. In addition, the EC50 (usually the concentration that produces a half-maximal response) in series [2] stood at 393 nM. With `Nc1ncnc2c1ncn2[C@@H]1O[C@H](COP(=O)(O)O)[C@H](O)[C@H]1OP(=O)(O)OC[C@H]1O[C@@H](n2cnc3c(N)ncnc32)[C@H](OP(=O)(O)OC[C@H]2O[C@@H](n3cnc4c(N)ncnc43)[C@H](OP(=O)(O)OC[C@H]3O[C@@H](n4cnc5c(N)ncnc54)[C@H](OP(=O)(O)O)[C@@H]3O)[C@H]2O)[C@@H]1O`, the Stability entry in series [3] is listed as “Stable”. The same molecule displayed an Activity in series [1] of 93%. Further, in series [2], the concentration giving a half-maximal response (EC50) was 323 nM.

Molecule `Nc1ncnc2c1ncn2[C@@H]1O[C@H](COP(=O)(O)O)[C@H](O)[C@H]1OP(=O)(O)OC[C@H]1O[C@@H](n2cnc3c(N)ncnc32)[C@H](OP(=O)(O)OC[C@H]2O[C@@H](n3cnc4c(N)ncnc43)[C@H](OP(=O)(O)O)[C@@H]2O)[C@@H]1O` registered an Activity in series [1] of 64%.

Take `Nc1ncnc2c1ncn2[C@@H]1O[C@H](COP(=O)(O)O[C@H]2[C@H](O)[C@@H](COP(=O)(O)O[C@@H]3[C@H](O)[C@@H](COP(=O)(O)O)O[C@H]3n3cnc4c(N)ncnc43)O[C@H]2n2cnc3c(N)ncnc32)[C@@H](O)[C@H]1OP(=O)(O)O`: in series [1], the Activity is 33%. On the same count and under the same terms, next, `Nc1ncnc2c1ncn2[C@@H]1O[C@H](COP(=O)(O)O[C@H]2[C@H](O)[C@@H](COP(=O)(O)O[C@H]3[C@H](O)[C@@H](COP(=O)(O)O[C@@H]4[C@H](O)[C@@H](COP(=O)(O)O)O[C@H]4n4cnc5c(N)ncnc54)O[C@H]3n3cnc4c(N)ncnc43)O[C@H]2n2cnc3c(N)ncnc32)[C@@H](O)[C@H]1OP(=O)(O)O`: 33%; `Nc1ncnc2c1ncn2[C@@H]1O[C@H](COP(=O)(O)O[C@H]2[C@H](O)[C@@H](COP(=O)(O)O[C@H]3[C@H](O)[C@@H](COP(=O)(O)O[C@H]4[C@H](O)[C@@H](COP(=O)(O)O)O[C@H]4n4cnc5c(N)ncnc54)O[C@H]3n3cnc4c(N)ncnc43)O[C@H]2n2cnc3c(N)ncnc32)[C@@H](O)[C@H]1OP(=O)(O)O`: 0%. Same read-out and setting: next, `Nc1ncnc2c1ncn2[C@@H]1O[C@H](COP(=O)(O)O[C@@H]2[C@H](O)[C@@H](COP(=O)(O)O)O[C@H]2n2cnc3c(N)ncnc32)[C@H](O)[C@H]1OP(=O)(O)OC[C@H]1O[C@@H](n2cnc3c(N)ncnc32)[C@H](OP(=O)(O)O)[C@@H]1O`: 41%; `Nc1ncnc2c1ncn2[C@@H]1O[C@H](COP(=O)(O)O[C@H]2[C@H](O)[C@@H](COP(=O)(O)O[C@H]3[C@H](O)[C@@H](COP(=O)(O)O)O[C@H]3n3cnc4c(N)ncnc43)O[C@H]2n2cnc3c(N)ncnc32)[C@@H](O)[C@H]1OP(=O)(O)O`: 0%. In series [1], `Nc1ncnc2c1ncn2[C@@H]1O[C@H](COP(=O)(O)O)[C@H](O)[C@H]1OP(=O)(O)OC[C@H]1O[C@@H](n2cnc3c(N)ncnc32)[C@H](OP(=O)(O)OC[C@H]2O[C@@H](n3cnc4c(N)ncnc43)[C@H](OP(=O)(O)O)[C@@H]2O)[C@H]1O` displayed an Activity of 45%. Turning to `Nc1ncnc2c1ncn2[C@@H]1O[C@H](COP(=O)(O)O[C@@H]2[C@H](O)[C@@H](COP(=O)(O)O[C@@H]3[C@H](O)[C@@H](COP(=O)(O)O[C@@H]4[C@H](O)[C@@H](COP(=O)(O)O)O[C@H]4n4cnc5c(N)ncnc54)O[C@H]3n3cnc4c(N)ncnc43)O[C@H]2n2cnc3c(N)ncnc32)[C@@H](O)[C@H]1OP(=O)(O)O`, the half-life – broadly, the time needed for the level to fall by half in the phase considered – in series [4] is 10 h. Further, the Activity in series [1] came to 100%. Also, the concentration giving a half-maximal response (EC50) in series [2] stood at 0.9 nM.

With `Nc1ncnc2c1ncn2[C@@H]1O[C@H](COP(=O)(O)O[C@@H]2[C@H](O)[C@@H](COP(=O)(O)O[C@H]3[C@H](O)[C@@H](COP(=O)(O)O[C@@H]4[C@H](O)[C@@H](COP(=O)(O)O)O[C@H]4n4cnc5c(N)ncnc54)O[C@H]3n3cnc4c(N)ncnc43)O[C@H]2n2cnc3c(N)ncnc32)[C@@H](O)[C@H]1OP(=O)(O)O`, the Activity in series [1] stood at 37%.

`Nc1ncnc2c1ncn2[C@@H]1O[C@H](COP(=O)(O)O)[C@H](O)[C@H]1OP(=O)(O)OC[C@H]1O[C@@H](n2cnc3c(N)ncnc32)[C@H](OP(=O)(O)OC[C@H]2O[C@@H](n3cnc4c(N)ncnc43)[C@H](OP(=O)(O)OC[C@H]3O[C@@H](n4cnc5c(N)ncnc54)[C@H](OP(=O)(O)O)[C@@H]3O)[C@@H]2O)[C@@H]1O` registered an Activity in series [1] of 86%. On the same count and under the same terms, in the case of `Nc1ncnc2c1ncn2[C@@H]1O[C@H](COP(=O)(O)O[C@@H]2[C@H](O)[C@@H](COP(=O)(O)O[C@@H]3[C@H](O)[C@@H](COP(=O)(O)O)O[C@H]3n3cnc4c(N)ncnc43)O[C@H]2n2cnc3c(N)ncnc32)[C@@H](O)[C@H]1OP(=O)(O)O` it was 39%; in that of `Nc1ncnc2c1ncn2[C@@H]1O[C@H](COP(=O)(O)O[C@H]2[C@H](O)[C@@H](COP(=O)(O)O[C@@H]3[C@H](O)[C@@H](COP(=O)(O)O[C@H]4[C@H](O)[C@@H](COP(=O)(O)O)O[C@H]4n4cnc5c(N)ncnc54)O[C@H]3n3cnc4c(N)ncnc43)O[C@H]2n2cnc3c(N)ncnc32)[C@@H](O)[C@H]1OP(=O)(O)O`, 51%. On the same count and under the same terms, next, `Nc1ncnc2c1ncn2[C@@H]1O[C@H](COP(=O)(O)O)[C@H](O)[C@H]1OP(=O)(O)OC[C@H]1O[C@@H](n2cnc3c(N)ncnc32)[C@H](OP(=O)(O)OC[C@H]2O[C@@H](n3cnc4c(N)ncnc43)[C@H](OP(=O)(O)OC[C@H]3O[C@@H](n4cnc5c(N)ncnc54)[C@H](OP(=O)(O)O)[C@@H]3O)[C@H]2O)[C@H]1O`: 43%; `Nc1ncnc2c1ncn2[C@@H]1O[C@H](COP(=O)(O)O[C@@H]2[C@H](O)[C@@H](COP(=O)(O)O[C@@H]3[C@H](O)[C@@H](COP(=O)(O)O[C@H]4[C@H](O)[C@@H](COP(=O)(O)O)O[C@H]4n4cnc5c(N)ncnc54)O[C@H]3n3cnc4c(N)ncnc43)O[C@H]2n2cnc3c(N)ncnc32)[C@@H](O)[C@H]1OP(=O)(O)O`: 40%.
